Assay results as given in PubChem BioAssay AID624066 (The Scripps Research Institute Molecular Screening Center, 2012).
Several values for one entry are separate records, joined by “and”; a condition that tells them apart may be missing. Equal values may be shown once. Activity calls are given as the source filed them.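 The calls were made as follows: active = IC50 of 10 µM or lower; inactive = IC50 above 10 µM.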

Molecular target: Insulin-degrading enzyme (Homo sapiens) (UniProt P14735)
Assay: fluorescent artefact check on IDE activity – biochemical, fluorogenic FRET1 peptide, fluorescence, powder samples, artefact control for IDE inhibitor project, late-stage follow-up (AID 624066)
Details: recombinant IDE
Summary of the method: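 Test system: purified recombinant wild-type IDE / Quantity: IDE at 1 nM final, roughly EC80 / Incubation: continuous kinetic reading every 2 min over 2 h at 22 °C / Signal: fluorescence, ex 335 nm, em 385 nm / Evaluation: IC50 from percent activity of hydrolysis rate / Benchmarks: high DMSO only, low no enzyme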

Sequence of Insulin-degrading enzyme (Homo sapiens) (P14735 whole entry, looked up): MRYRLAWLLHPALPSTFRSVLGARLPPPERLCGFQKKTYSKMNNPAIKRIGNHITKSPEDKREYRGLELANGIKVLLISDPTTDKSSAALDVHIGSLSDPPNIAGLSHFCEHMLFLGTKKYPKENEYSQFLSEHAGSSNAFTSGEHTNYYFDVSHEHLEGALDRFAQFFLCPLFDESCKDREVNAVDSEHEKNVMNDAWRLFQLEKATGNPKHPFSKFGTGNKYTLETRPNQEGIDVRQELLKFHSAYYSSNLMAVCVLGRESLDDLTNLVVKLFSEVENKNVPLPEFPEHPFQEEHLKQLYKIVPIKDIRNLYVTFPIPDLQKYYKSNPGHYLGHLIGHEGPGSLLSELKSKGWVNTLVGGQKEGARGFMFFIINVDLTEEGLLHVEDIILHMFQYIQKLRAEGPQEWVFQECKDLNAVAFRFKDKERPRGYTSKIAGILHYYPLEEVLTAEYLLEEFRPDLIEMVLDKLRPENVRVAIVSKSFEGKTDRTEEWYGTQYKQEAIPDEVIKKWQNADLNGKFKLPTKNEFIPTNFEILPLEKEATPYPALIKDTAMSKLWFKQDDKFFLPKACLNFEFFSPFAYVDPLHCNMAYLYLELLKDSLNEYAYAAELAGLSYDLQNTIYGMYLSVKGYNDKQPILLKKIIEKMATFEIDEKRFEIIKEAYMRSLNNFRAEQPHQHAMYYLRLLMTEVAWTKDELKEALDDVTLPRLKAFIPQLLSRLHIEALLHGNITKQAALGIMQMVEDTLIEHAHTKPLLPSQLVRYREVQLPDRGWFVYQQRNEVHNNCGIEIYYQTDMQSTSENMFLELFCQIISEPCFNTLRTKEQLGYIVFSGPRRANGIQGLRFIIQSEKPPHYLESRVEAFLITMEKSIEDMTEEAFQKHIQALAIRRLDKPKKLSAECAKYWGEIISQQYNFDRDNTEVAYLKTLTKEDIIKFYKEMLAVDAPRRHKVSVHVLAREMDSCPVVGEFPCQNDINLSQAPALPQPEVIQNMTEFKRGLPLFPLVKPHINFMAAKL

Structure (SMILES) | IC50
COc1ccc(C(=O)N2CCCN(C(=O)C3COc4ccccc4O3)CC2)cc1OC (stereo unspecified) | > 10 µM (inactive)
O=C(c1ccc2c(c1)OCO2)N1CCN(C(=O)C2COc3ccccc3O2)CC1 (stereo unspecified) | > 10 µM (inactive)
O=C(CSc1nnc(-c2cccc(Cl)c2)n1Cc1ccco1)Nc1ccccc1C(F)(F)F | > 100 µM (inactive)
Cc1cccc(-c2nnc(SCc3nc4ccccc4[nH]3)n2Cc2ccco2)c1 | 9 µM and 6.4 µM
Clc1cccc(-c2nnc(SCc3nc4ccccc4[nH]3)n2Cc2ccco2)c1 | 5 µM
COc1cccc(-c2nnc(SCc3nc4ccccc4[nH]3)n2Cc2ccco2)c1 | 6.4 µM
COc1ccc(C(=O)N2CCN(C(=O)C3COc4ccccc4C3)CC2)cc1OC (stereo unspecified) | > 10 µM (inactive)
O=C(Nc1cc(C(F)(F)F)cc(C(F)(F)F)c1)c1csc(-c2ccncc2)n1 | > 100 µM (inactive)
O=C(c1ccc2c(c1)OCO2)N1CCCN(C(=O)C2COc3ccccc3O2)CC1 (stereo unspecified) | > 10 µM (inactive)
O=C(c1ccc2c(c1)OCCO2)N1CCCN(C(=O)C2COc3ccccc3C2)CC1 (stereo unspecified) | > 10 µM (inactive)
COc1ccc(C(=O)N2CCN(C(=O)C3COc4ccccc4O3)CC2)cc1OC (stereo unspecified) | 1.2 µM and > 10 µM (inactive) and > 100 µM (inactive)
O=C(C1CC1)N1CCN(c2ccnc3cc(Cl)ccc23)CC1 | > 100 µM (inactive)
O=C(c1ccc2c(c1)OCO2)N1CCN(C(=O)C2COc3ccccc3C2)CC1 (stereo unspecified) | > 10 µM (inactive)
O=C(Nc1cccc(C(F)(F)F)c1)c1csc(Cc2cccc(C(F)(F)F)c2)n1 | > 100 µM (inactive)
COc1ccc(C(=O)N2CCN(C(=O)C3CCc4ccccc4O3)CC2)cc1OC (stereo unspecified) | > 10 µM (inactive)
O=c1c2ccccc2sn1-c1cc(S(=O)(=O)N2CCOCC2)ccc1N1CCOCC1 | 0.2 µM
COc1cc(/C=C2\SC(=S)N(NC(C)=O)C2=O)ccc1OC(=O)c1ccco1 | > 10 µM (inactive)
COc1ccc(NC(=O)CSc2nnc(CN3CCOCC3)n2C)cc1Cl | > 100 µM (inactive)
COc1ccc(C(=O)N2CCCN(C(=O)C3CCc4ccccc4O3)CC2)cc1OC (stereo unspecified) | > 10 µM (inactive)
Cc1ccc(C)c(N2C(=N)S/C(=C\c3ccc(-c4ccccc4C(=O)O)o3)C2=O)c1 | inactive
Clc1cccc(-c2nnc(SCc3nc4ccccc4[nH]3)n2-c2ccccc2)c1 | inactive
COc1ccc(C(=O)N2CCCN(C(=O)C3COc4ccccc4C3)CC2)cc1OC (stereo unspecified) | > 10 µM (inactive)
COc1ccc(-c2nc(C(=O)Nc3cccc(C(F)(F)F)c3)cs2)cc1 | > 100 µM (inactive)
O=C(CSc1nnc(-c2cccc(Cl)c2)n1Cc1ccco1)Nc1ccc2cn[nH]c2c1 | > 100 µM (inactive)
O=C(c1ccc2c(c1)OCO2)N1CCN(C(=O)[C@H]2COc3ccccc3O2)CC1 | > 10 µM (inactive)
O=C(c1ccc2c(c1)OCCO2)N1CCN(C(=O)C2CCc3ccccc3O2)CC1 (stereo unspecified) | > 10 µM (inactive)
O=C(c1ccc2c(c1)OCO2)N1CCN(C(=O)C2CCc3ccccc3O2)CC1 (stereo unspecified) | > 10 µM (inactive)
O=C(Nc1cccc(C(F)(F)F)c1)c1csc(-c2ccncc2)n1 | 5 µM
Cc1c(CCC(=O)NCCCn2ccnc2)c(=O)oc2cc3oc4c(c3cc12)CCCC4 | 5 µM
O=C(c1ccc2c(c1)OCO2)N1CCCN(C(=O)C2CCc3ccccc3O2)CC1 (stereo unspecified) | > 10 µM (inactive)

The next lines start with the values.

IC50 | Structure (SMILES)
> 10 µM (inactive) | O=C(c1ccc2c(c1)OCCO2)N1CCN(C(=O)C2COc3ccccc3C2)CC1 (stereo unspecified)
> 100 µM (inactive) | Cn1c(SCc2nc3ccccc3[nH]2)nnc1-c1cccc(Cl)c1
> 10 µM (inactive) | O=C(c1ccc2c(c1)OCO2)N1CCCN(C(=O)C2COc3ccccc3C2)CC1 (stereo unspecified)
5 µM | O=C(O)c1ccccc1NS(=O)(=O)c1cccc(-n2sc3ccccc3c2=O)c1
> 100 µM (inactive) | CC(Sc1nnc(-c2cccnc2)n1-c1ccccc1F)C(=O)N1CCCc2ccccc21 (stereo unspecified)
inactive | CCOc1ccc2[nH]c3c(N4CCN(C(=O)c5ccco5)CC4)ncnc3c2c1
0.4 µM | Cn1c(=O)c(C(=O)CN2CCCc3ccccc32)c(N)n(Cc2ccccc2)c1=O
> 100 µM (inactive) | Nc1c(C(=O)Nc2nccs2)sc2nc(-c3cccs3)cc(C(F)(F)F)c12
> 100 µM (inactive) | Cc1nc(-c2cccnc2)sc1C(=O)Nc1cccc(C(F)(F)F)c1
> 10 µM (inactive) | O=C(c1ccc2c(c1)OCO2)N1CCN(C(=O)[C@@H]2COc3ccccc3O2)CC1
> 100 µM (inactive) | O=C(CSc1nnc(-c2cccc(Cl)c2)n1Cc1ccco1)Nc1ccc2c(c1)OCCO2
> 100 µM (inactive) | O=C(CSc1nnc(-c2cccc(Cl)c2)n1Cc1ccco1)c1ccc2ccccc2c1
> 100 µM (inactive) | Cc1ccc(NC(=O)CSc2nnc(-c3cccc(Cl)c3)n2Cc2ccco2)c(C)c1
> 100 µM (inactive) | O=C(Nc1ccc2oc(-c3cccnc3)nc2c1)c1ccc2c(c1)OCCO2
> 100 µM (inactive) | Cc1ccc(-c2nc(C(=O)Nc3cccc(C(F)(F)F)c3)cs2)cc1
> 10 µM (inactive) | O=C(c1ccc2c(c1)OCCO2)N1CCCN(C(=O)C2CCc3ccccc3O2)CC1 (stereo unspecified)
> 100 µM (inactive) | CCN(CC)c1ccc(/C=C2\C(=N)N3N=C(CC(=O)N4CCOCC4)SC3=NC2=O)cc1
> 10 µM (inactive) | O=C(c1ccc2c(c1)OCCO2)N1CCN(C(=O)C2COc3ccccc3O2)CC1 (stereo unspecified)
> 10 µM (inactive) | O=C(c1ccc2c(c1)OCCO2)N1CCCN(C(=O)C2COc3ccccc3O2)CC1 (stereo unspecified)
> 100 µM (inactive) | O=C(Nc1cccc(C(F)(F)F)c1)c1csc(-c2cccc(C(F)(F)F)c2)n1
> 100 µM (inactive) | O=C(Nc1cccc(C(F)(F)F)c1)c1csc(-c2ccccc2)n1
